In data set [1] the target is T1, Broad substrate specificity ATP-binding cassette transporter ABCG2 (Rattus norvegicus, UniProt Q80W57).
T1 sequence (Q80W57 whole entry): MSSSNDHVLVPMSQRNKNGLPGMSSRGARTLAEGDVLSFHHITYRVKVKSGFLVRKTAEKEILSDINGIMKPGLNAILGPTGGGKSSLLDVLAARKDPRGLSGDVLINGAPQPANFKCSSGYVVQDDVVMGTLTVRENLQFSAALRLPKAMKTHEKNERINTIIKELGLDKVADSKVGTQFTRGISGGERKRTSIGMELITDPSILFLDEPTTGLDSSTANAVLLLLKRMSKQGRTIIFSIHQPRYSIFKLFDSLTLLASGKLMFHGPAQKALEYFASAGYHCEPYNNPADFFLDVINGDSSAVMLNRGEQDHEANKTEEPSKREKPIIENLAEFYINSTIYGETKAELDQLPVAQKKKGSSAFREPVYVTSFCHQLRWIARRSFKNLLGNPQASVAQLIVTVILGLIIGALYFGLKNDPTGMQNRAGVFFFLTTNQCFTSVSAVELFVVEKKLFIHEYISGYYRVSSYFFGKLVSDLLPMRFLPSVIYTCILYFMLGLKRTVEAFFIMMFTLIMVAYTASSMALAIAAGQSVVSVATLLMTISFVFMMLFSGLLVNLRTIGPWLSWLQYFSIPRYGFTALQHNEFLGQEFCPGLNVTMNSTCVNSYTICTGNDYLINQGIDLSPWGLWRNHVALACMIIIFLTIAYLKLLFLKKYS
Put plainly: Activity at rat ABCG2 expressed in MDCK cells assessed as asymmetrical efflux ratio of permeability at 25 uM after 1 hr. It counts as ADME, cell-based. In a few lines:
(§1)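 Rat Abcg2-transfected and empty-vector MDCKII cells seeded at 1.0×10^6 cells/well on 3.0 μm Transwell filters, grown 4 days to TEER >200 Ω·cm². Racemic pantoprazole donor at 25 μM, 37°C, 5% CO2. Receiver sampled at 1, 2, 3, 4 h; [³H]mannitol checked monolayer integrity. Efflux ratio taken at 1 h from initial rates; n=3.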

In the next data set the test system is MDCK. Put plainly: Asymmetrical efflux ratio of permeability in MDCK cells at 25 uM after 1 hr. It counts as ADME, cell-based, Canis lupus familiaris. The conditions noted are these: dog. In a few lines:
as §1

Data set [2] deals with Serum. The data set is described as follows: (§2) Drug uptake in jugular and femoral vein-cannulated lactating Sprague-Dawley rat serum at 0.4 mg/ml, iv administered as infusion after 2 hrs by LC-MS analysis. It counts as ADME, organism-based. The conditions noted are these: in vivo, 2 h. In a few lines:
(§3)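 Lactating Sprague-Dawley rats on days 10–12 postpartum, cannulated. i.v. bolus of GF120918 (10 mg/kg in DMSO) or DMSO alone, then 10 min later an 8 h i.v. infusion of racemic drug in saline (0.4 mg/ml/h). Serum sampled at 2, 4, 6, 8 h. Milk collected by manual expression under light ketamine anesthesia at 8 h. Isomers quantified by LC-MS with zonisamide internal standard. n=5.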

The nature of data set [3]: Drug uptake in jugular and femoral vein-cannulated lactating Sprague-Dawley rat milk at 0.4 mg/ml, iv administered as infusion after 8 hrs by LC-MS analysis in presence of GF120918. It counts as ADME, organism-based. The conditions noted are these: in vivo. In short, it runs like this:
as §3

Data set [4] is described as follows: Fraction unbound in jugular and femoral vein-cannulated lactating Sprague-Dawley rat whole milk at 0.4 mg/ml, iv administered as infusion after 8 hrs by equilibrium dialysis method. It counts as ADME, organism-based. In a few lines:
(§4)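 Equilibrium dialysis of rat serum and milk against 0.133 M phosphate buffer (serum pH 7.45, milk pH 6.8), 8 h at 37°C, in 0.5 ml cells. Serum levels used were those seen in the infusion study. Both sides measured by LC-MS. n=4.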

Data set [5] has as its system Serum. The data set is described as follows: (§5) Fraction unbound in jugular and femoral vein-cannulated lactating Sprague-Dawley rat serum at 0.4 mg/ml, iv administered as infusion after 8 hrs by equilibrium dialysis method. The conditions noted are these: in vivo, 8 h. It counts as ADME, organism-based. In short, it runs like this: as §4
A further data set relates to Rattus norvegicus. Put plainly: (§6) Clearance in jugular and femoral vein-cannulated lactating Sprague-Dawley rat at 0.4 mg/ml, iv administered as infusion. It counts as ADME, organism-based. The conditions noted are these: in vivo. In short, it runs like this: (§7)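 Lactating Sprague-Dawley rats on days 10–12 postpartum, jugular and femoral cannulated under ketamine/xylazine. Crossover design: i.v. bolus of GF120918 (10 mg/kg in DMSO) or DMSO 10 min before an 8 h i.v. infusion of racemic drug in saline (0.4 mg/ml/h). Enantiomers measured by chiral LC-MS. Clearance = infusion rate / mean serum level over 2–8 h. M/S = 8 h milk level / serum level. n=5.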

Data set [6] in a line: Drug uptake in jugular and femoral vein-cannulated lactating Sprague-Dawley rat milk at 0.4 mg/ml, iv administered as infusion after 8 hrs by LC-MS analysis. The conditions noted are these: in vivo. It counts as ADME, organism-based. In short, it runs like this: as §3
The nature of data set [7]: Ratio of drug level in milk to serum in jugular and femoral vein-cannulated lactating Sprague-Dawley rat at 0.4 mg/ml, iv administered as infusion in presence of GF120918. It counts as ADME, organism-based. The conditions noted are these: female, with GF120918.
The nature of data set [8]: as §2. The conditions noted are these: female, Sprague-Dawley, serum, 0.4 mg/ml, read-out: Drug uptake. It counts as ADME, organism-based. In a few lines: as §3
Data set [9] has as its system Serum. The data set is described as follows: Drug uptake in jugular and femoral vein-cannulated lactating Sprague-Dawley rat serum at 0.4 mg/ml, iv administered as infusion after 2 hrs by LC-MS analysis in presence of GF120918. The conditions noted are these: in vivo. It counts as ADME, organism-based. In short, it runs like this:
as §3

Data set [10] can be described thus: as §5. It counts as ADME, organism-based. The conditions noted are these: female, Sprague-Dawley, serum, 0.4 mg/ml. In a few lines: as §4
Data set [11] is described as follows: as §6. It counts as ADME, organism-based. The conditions noted are these: female, Sprague-Dawley, in vivo, 0.4 mg/ml. In short, it runs like this: as §7
Data set [12] can be described thus: Dissociation constant, pKa of the compound. It counts as physicochemical.
The nature of data set [13]: Protein binding in human serum. It counts as ADME, cell-free. The conditions noted are these: read-out: PB.

A value given as a limit tells only on which side of the number the result lay.

Take `COc1ccnc(C[S+]([O-])c2nc3cc(OC(F)F)ccc3[n-]2)c1OC.O.[Na+]` (stereo in doubt; (+)) [PANTOPRAZOLE SODIUM]: the Ratio came out at 5.15 in data set [1] and 0.9 with MDCK. For the same molecule, the Drug uptake was determined as 1.2 µg/mL with Serum [2], 0.53 µg/mL in data set [3] and 0.64 µg/mL in data set [6]. Moreover, the Fu in [4] (in vivo, 8 h) came to 26%; in the data set with Serum [5] it was 2.33%. This molecule yielded a CL in the data set with Rattus norvegicus of 9.5 mL/min/kg.

In the case of `COc1ccnc(C[S+]([O-])c2nc3cc(OC(F)F)ccc3[n-]2)c1OC.O.[Na+]` (stereo in doubt; (-)) [PANTOPRAZOLE SODIUM], the Ratio in data set [1] was 1.51. In data set [7], the Kp was 0.5. Also, in data set [8], the concentration at 2 h stood at 1630 ng/mL. Also, the Drug uptake in the data set on Serum [9] stood at 37%; in data set [3], 1.1 µg/mL; in [6] it was 2.26 µg/mL. The fraction unbound at 8 h in [4] (female, Sprague-Dawley, whole milk, 0.4 mg/ml) was found to be 0.271; in data set [10], 0.0238. In addition, the clearance in data set [11] is 7.33 mL/min/kg. Further, the pKa in data set [12] was found to be 3.9.

In the case of `COc1ccnc(C[S+]([O-])c2nc3ccc(OC(F)F)cc3[nH]2)c1OC` (centres undefined) [PANTOPRAZOLE SODIUM], the fraction unbound in data set [13] was less than 0.02.
